Measurements as given in ChEMBL document CHEMBL1629439, “High-throughput identification of antibacterials against methicillin-resistant Staphylococcus aureus (MRSA) and the transglycosylase” (Bioorg Med Chem, 2010).
Values after ≈ are worked out from the molar mass of the structure shown.

Tests used:
[1] = Displacement of fluorescein-labeled moenomycin from transglycosylase at 100 uM after 30 mins by fluorescence anisotropy binding assay
[2] = tested on: Bacillus subtilis; experiment: Antimicrobial activity against Bacillus subtilis ATCC 23857 after 18 to 24 hrs by alamar blue assay; type: functional
In short: (§1)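 Broth microdilution per NCCLS in Mueller-Hinton broth, 8-point twofold dilutions, 384-well format. Exponential-phase cells at 5 × 10^5 cells/ml incubated with compound 18–24 h at 37 °C, then 20% Alamar blue added and fluorescence read. MIC90 taken as the lowest concentration preventing at least 90% bacterial growth.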

[3] = tested on: Staphylococcus aureus; experiment: Antimicrobial activity against oxacillin- and methicillin-resistant Staphylococcus aureus isolate Sa-OXA-R2 after 18 to 24 hrs by alamar blue assay; type: functional
In short: (§2)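 Broth microdilution per NCCLS standard, Mueller-Hinton broth, 8-point twofold dilutions; exponentially growing cells at 5 10^5 cells/ml with compound, 18–24 h at 37 C; 20% Alamar blue added, fluorescence read; MIC90 taken as lowest concentration preventing at least 90% growth.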

[4] = tested on: Staphylococcus aureus; experiment: Antimicrobial activity against Staphylococcus aureus ATCC 29213 after 18 to 24 hrs by alamar blue assay
[5] = tested on: Escherichia coli; experiment: Antimicrobial activity against Escherichia coli ATCC […] after 18 to 24 hrs by alamar blue assay; type: functional; conditions: Escherichia coli; read-out: MIC
In short: as §1

[6] = tested on: Mycolicibacterium smegmatis; experiment: Antimicrobial activity against Mycobacterium smegmatis BCRC 11565 after 18 to 24 hrs by alamar blue assay; type: functional; conditions: Mycolicibacterium smegmatis, BCRC 11565; read-out: MIC
In short: as §1

[7] = tested on: Acinetobacter baumannii; experiment: Antimicrobial activity against Acinetobacter baumannii ATCC 49139 after 18 to 24 hrs by alamar blue assay; type: functional; conditions: Acinetobacter baumannii, ATCC 49139; read-out: MIC
In short: as §1

[8] = tested on: Staphylococcus aureus; experiment: Antimicrobial activity against methicillin-resistant Staphylococcus aureus ATCC 33592 after 18 to 24 hrs by alamar blue assay; type: functional; conditions: Staphylococcus aureus, ATCC 33592; read-out: MIC
In short: as §2

[9] = Inhibition of transglycosylase assessed as inhibition of NBD- labelled lipid II polymerization at 100 uM
In short: (§3)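 100 µM NBD-labelled lipid II incubated 30 min with full-length PBP (EC, SA or Mtb) and 10 ng/µl N-acetylmuramidase in 50 mM Tris-HCl pH 8.0, 10 mM MgCl2, 0.1% Triton X-100, 10% DMSO, 15% MeOH. Supernatant run on anion-exchange HPLC with 20 mM–0.5 M ammonium acetate gradient. Inhibition calculated from substrate peak-area percentage. IC50 determined. S. aureus strains share one SA enzyme.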

[10] = tested on: Staphylococcus aureus; experiment: Antimicrobial activity against methicillin-resistant Staphylococcus aureus isolate NTUH4722 after 18 to 24 hrs by alamar blue assay; type: functional
In short: as §2

[11] = tested on: Pseudomonas aeruginosa; experiment: Antimicrobial activity against Pseudomonas aeruginosa ATCC 25619 after 18 to 24 hrs by alamar blue assay; type: functional; conditions: Pseudomonas aeruginosa, ATCC 25619; read-out: MIC
In short: as §1

[12] = tested on: Stenotrophomonas maltophilia; experiment: Antimicrobial activity against Stenotrophomonas maltophilia ATCC 13637 after 18 to 24 hrs by alamar blue assay; type: functional; conditions: Stenotrophomonas maltophilia, ATCC 13637; read-out: MIC
In short: as §1

[13] = tested on: Serratia marcescens; experiment: Antimicrobial activity against Serratia marcescens ATCC 14756 after 18 to 24 hrs by alamar blue assay; type: functional; conditions: Serratia marcescens, ATCC 14756; read-out: MIC
In short: as §1

[14] = Inhibition of transglycosylase assessed as inhibition of NBD- labelled lipid II polymerization
In short: as §3

Row | inhibition [1] [%] | inhibition [9] [%] | Compound | MIC [2] [µg/mL] | MIC [3] [µg/mL] | MIC [4] [µg/mL] | MIC [5] [µg/mL] | MIC [6] [µg/mL] | MIC [7] [µg/mL] | MIC [8] [µg/mL] | MIC [10] [µg/mL] | MIC [11] [µg/mL] | MIC [12] [µg/mL] | MIC [13] [µg/mL] | IC90 [14] [µM]
1 | 96 | 0 | Cc1ccc(-c2cc(C(=O)Oc3cccc(C)c3)no2)cc1 | – | – | – | – | – | – | – | – | – | – | – | –
2 | 93 | 0 | CCn1cc(C(=O)O)c(=O)c2cc(F)c(N3CCN(C(=O)c4cccc(C)c4)CC3)cc21 | – | – | – | – | – | – | – | – | – | – | – | –
3 | – | – | O=C(Nc1ccc(Oc2ccc(Br)c3ccccc23)c(Cl)c1)c1cc(Br)cc(Br)c1O | < 0.03 | ≤ 0.03 | 4 (≈ 6.38 µM) | 8 (≈ 12.8 µM) | 0.5 (≈ 0.798 µM) | 16 (≈ 25.5 µM) | ≤ 2 | ≤ 0.03 | 16 (≈ 25.5 µM) | 16 (≈ 25.5 µM) | 16 (≈ 25.5 µM) | 100
4 | – | – | O=C(Nc1ccc(Oc2ccc3ccccc3c2Cl)c(Cl)c1)c1cc(I)cc(I)c1O | < 0.03 | ≤ 0.03 | 8 (≈ 11.8 µM) | 8 (≈ 11.8 µM) | 0.5 (≈ 0.74 µM) | 16 (≈ 23.7 µM) | 8 (≈ 11.8 µM) | ≤ 0.03 | 16 (≈ 23.7 µM) | 16 (≈ 23.7 µM) | 16 (≈ 23.7 µM) | > 100
5 | – | – | O=C(Nc1cc(S(=O)(=O)c2ccc(Cl)cc2)ccc1Cl)c1cc(I)cc(I)c1O | < 0.03 | ≤ 0.03 | 8 (≈ 11.9 µM) | 8 (≈ 11.9 µM) | 0.5 (≈ 0.742 µM) | 16 (≈ 23.7 µM) | 8 (≈ 11.9 µM) | ≤ 0.03 | 16 (≈ 23.7 µM) | 16 (≈ 23.7 µM) | 16 (≈ 23.7 µM) | 100
6 | 97 | 0 | C(=C\c1nc([P+](c2ccccc2)(c2ccccc2)c2ccccc2)c(N2CCCCCC2)o1)/c1ccccc1 | – | – | – | – | – | – | – | – | – | – | – | –
7 | – | – | Cc1ccc(C(C)C)c(Oc2ccccc2NC(=O)c2cc(Br)cc(Br)c2O)c1 | < 0.03 | ≤ 0.03 | 1 (≈ 1.93 µM) | 8 (≈ 15.4 µM) | 0.5 (≈ 0.963 µM) | 16 (≈ 30.8 µM) | 4 (≈ 7.7 µM) | ≤ 0.03 | 16 (≈ 30.8 µM) | 16 (≈ 30.8 µM) | 16 (≈ 30.8 µM) | 50
8 | – | – | Cc1ccc(C(=O)c2cc(NC(=O)c3cc(I)cc(I)c3O)ccc2Cl)cc1 | < 0.03 | ≤ 0.03 | 4 (≈ 6.48 µM) | 8 (≈ 13 µM) | 0.5 (≈ 0.81 µM) | 16 (≈ 25.9 µM) | 4 (≈ 6.48 µM) | ≤ 0.03 | 16 (≈ 25.9 µM) | 16 (≈ 25.9 µM) | 16 (≈ 25.9 µM) | 100
9 | – | – | O=C(Nc1cc(Cl)ccc1Oc1ccc(Br)c2ccccc12)c1cc(Cl)cc(I)c1O | < 0.03 | ≤ 0.03 | 8 (≈ 12.7 µM) | 8 (≈ 12.7 µM) | 0.5 (≈ 0.795 µM) | 16 (≈ 25.4 µM) | 4 (≈ 6.36 µM) | ≤ 0.03 | 16 (≈ 25.4 µM) | 16 (≈ 25.4 µM) | 16 (≈ 25.4 µM) | 100
10 | – | – | O=C(c1ccc(NC(=O)c2cc(Br)cc(Br)c2O)c(Cl)c1)c1cccs1 | < 0.03 | ≤ 0.03 | 4 (≈ 7.76 µM) | 8 (≈ 15.5 µM) | 0.5 (≈ 0.97 µM) | 16 (≈ 31 µM) | 4 (≈ 7.76 µM) | ≤ 0.03 | 16 (≈ 31 µM) | 16 (≈ 31 µM) | 16 (≈ 31 µM) | > 100
11 | – | – | O=C(Nc1ccc(S(=O)(=O)c2nc3ccccc3s2)c(Cl)c1)c1cc(Cl)cc(Cl)c1O | < 0.03 | ≤ 0.03 | 8 (≈ 15.6 µM) | 8 (≈ 15.6 µM) | 0.5 (≈ 0.973 µM) | 16 (≈ 31.1 µM) | 4 (≈ 7.78 µM) | ≤ 0.03 | 16 (≈ 31.1 µM) | 16 (≈ 31.1 µM) | 16 (≈ 31.1 µM) | 100
12 | – | – | O=C(Nc1cc(Cl)ccc1Oc1ccc(Cl)c2ccccc12)c1cc(I)cc(I)c1O | < 0.03 | ≤ 0.03 | 4 (≈ 5.92 µM) | 8 (≈ 11.8 µM) | 0.5 (≈ 0.74 µM) | 16 (≈ 23.7 µM) | ≤ 2 | ≤ 0.03 | 16 (≈ 23.7 µM) | 16 (≈ 23.7 µM) | 16 (≈ 23.7 µM) | 50

Row | Compound | inhibition [1] [%] | inhibition [9] [%] | MIC [2] [µg/mL] | MIC [3] [µg/mL] | MIC [4] [µg/mL] | MIC [5] [µg/mL] | MIC [6] [µg/mL] | MIC [7] [µg/mL] | MIC [8] [µg/mL] | MIC [10] [µg/mL] | MIC [11] [µg/mL] | MIC [12] [µg/mL] | MIC [13] [µg/mL] | IC90 [14] [µM]
13 | O=C(Nc1cccc2cccnc12)c1ccc([N+](=O)[O-])o1 | 90 | 0 | 0.06 (≈ 0.212 µM) | 2 (≈ 7.06 µM) | 2 (≈ 7.06 µM) | 256 (≈ 904 µM) | 0.5 (≈ 1.77 µM) | 12 (≈ 42.4 µM) | 2 (≈ 7.06 µM) | 2 (≈ 7.06 µM) | 128 (≈ 452 µM) | 32 (≈ 113 µM) | 32 (≈ 113 µM) | –
